Compound activity from PubChem.
Sampled rows, rich in hits. Any-hit rate of the full collection: about 3.4%.
ERAP1 inh – blocks human ERAP1 aminopeptidase activity; hit rate 0.15% among 340,000; inhibition, % at 10.7 µM; AID 652197; recombinant ERAP1, Leu-AMC fluorescence, 60 min;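 active means mean replicate inhibition of at least 30%, or all replicates individually reaching that 30% level; inactive means mean below 30% and not every replicate reaching it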;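 further: 0% = neutral control wells and 100% = L-leucinethiol positive control wells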
SIRT5 inh – inhibitors of human sirtuin-5 desuccinylase; Purified SirT5, succinyl-peptide AMC, trypsin-coupled fluorescence; inhibition, % at 15 µM; hit rate 1.1% among 330,000; in the data active means inhibition above about 15%
AF4-AF9 inh – blocks AF4 peptide binding to human AF9; P42568; AlphaScreen, biotin-AF4 peptide binding to FLAG-AF9; hit rate 0.47% among 350,000; inhibition, % at 10 µM;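 active means every replicate reaching a set inhibition limit, whatever the replicate mean, cut at about 25% in these data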;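 further: 0% = plate neutral control median and 100% = total signal loss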
E-selectin induc – E-selectin induction on HUVECs. HUVEC E-selectin immunofluorescence imaging; normalized: neutral wells 0, TNF-alpha wells 100. P16581. hit rate 0.37% among 260,000. AID 686992. activation, % at 7.58 µM;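 active means mean E-selectin-positive cell signal at least 10% of the positive control, reached in at least 60% of replicates, without over 20% cell loss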
Target sequence (P16581 whole entry, looked up): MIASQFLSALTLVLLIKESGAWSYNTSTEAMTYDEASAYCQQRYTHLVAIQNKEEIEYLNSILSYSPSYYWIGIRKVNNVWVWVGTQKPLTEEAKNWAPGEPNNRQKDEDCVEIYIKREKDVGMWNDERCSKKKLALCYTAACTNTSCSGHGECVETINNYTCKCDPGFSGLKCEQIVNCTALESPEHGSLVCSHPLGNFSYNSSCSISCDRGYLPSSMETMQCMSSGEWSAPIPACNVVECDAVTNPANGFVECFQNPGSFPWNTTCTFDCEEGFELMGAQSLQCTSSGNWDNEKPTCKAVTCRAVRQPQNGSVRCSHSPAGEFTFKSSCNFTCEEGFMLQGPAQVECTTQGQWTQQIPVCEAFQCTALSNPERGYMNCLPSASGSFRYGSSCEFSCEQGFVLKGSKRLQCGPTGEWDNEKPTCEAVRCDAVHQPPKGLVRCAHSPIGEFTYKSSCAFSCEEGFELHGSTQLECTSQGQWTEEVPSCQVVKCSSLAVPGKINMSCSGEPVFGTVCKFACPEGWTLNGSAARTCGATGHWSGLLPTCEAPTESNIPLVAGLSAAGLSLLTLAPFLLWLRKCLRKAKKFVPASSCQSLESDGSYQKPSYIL
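Test system – human umbilical vein endothelial cells (HUVEC), E-selectin induction · Input – 3,000 HUVEC seeded per well · Buffer or medium – EGM-2, gelatin · Compound dosing – single-point compound dose · Detection – immunofluorescence imaging · Measure – percent E-selectin-positive cells · Controls – TNF-alpha high, DMSO low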
rRNA inh HTS – selective bacterial rRNA inhibition in E. coli; E. coli WT GFP vs humanized-ribosome RFP mutants, fluorescence, 24 h; hits give low values; DMSO median 0, no signal -100; AID 720706; GFP signal change (wild-type ribosome), % (concentration not given with the values); hit rate 1.6% among 350,000;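 active means significant combined selectivity score with lowered wild-type GFP, culture density cut under 30%, mutant RFP and density less affected; inactive means any of these conditions unmet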
S100A4 inh HTS – inhibitors of human S100A4 binding to myosin IIA peptide; hit rate 0.14% among 360,000; inhibition, % at 10.7 µM; S100A4/TAMRA-MyoIIA peptide fluorescence polarization; AID 652163; P26447;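 active means mean inhibition of at least 70% across replicates, with every replicate also reaching that level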
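Test system: S100A4 monomer protein. Medium: HEPES buffer with Ca2+, pH 7.2. Reagent: fluorescent myosin IIA peptide, 5 nM. Compound dosing: single-point compound testing. Timing: 5 min between mix addition and reading. Benchmarks: DMSO neutral and TFP positive wells.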
* marks the source's active call; other numbers are inactive results; . = no result shown; ! = not active in a repeat.

SMILES	ERAP1 inh	SIRT5 inh	AF4-AF9 inh	E-selectin induc	rRNA inh HTS	S100A4 inh HTS
CCOC(=O)CCCCCC(=O)Nc1ccc2c(c1)C(=O)N([C@@H](C)CO)C[C@H](C)[C@H](CN(C)S(=O)(=O)c1ccc(F)cc1)O2	.	.	.	.	-3	.
O=C1C(Cc2ccccc2)Nc2ncnc(N3CCN(c4ccccc4)CC3)c2N1Cc1ccccc1 (centres undefined)	-4	.	5	0	11	-9
COc1ccccc1S(=O)(=O)N[C@@H]1CC[C@@H](CCn2cc(C3CCCCC3)nn2)O[C@@H]1CO	.	.	1	0	-8	.
Cc1cc2ccccc2n1CCNC(=O)c1ccc(S(=O)(=O)N2CCCCC2)cc1	-3	-7	4	93*	-1	124*
CCCC#Cc1ccc2c(c1)O[C@@H](CN(C)C(=O)c1ccccc1F)[C@@H](C)CN([C@H](C)CO)S2(=O)=O	2	20*	-1	1	-8	27
CC(C)CC(=O)Nc1ccc(-c2nc3ccccc3c(=O)o2)cc1	.	.	.	-1	.	.
Cc1ccc(-n2c(=O)cc(N3CC(C)OC(C)C3)[nH]c2=O)cc1 (centres undefined)	2	1	44*	.	6	-6
C[C@@H]1CN([C@H](C)CO)C(=O)Cc2cc(NC(=O)c3ccncc3)ccc2O[C@H]1CN(C)S(C)(=O)=O	2	0	-1	447*	-1	-5
CCOC(=O)Cc1csc(NC(=O)Cc2ccc(Cl)cc2)n1	0	-5	-1	.	-22*	-11
CC1=C(C)C(=O)C(N2CCOCC2)=CC1=O	1	1	1	0	20	-9
CO[C@@H]1CN(C)C(=O)c2ccc(NC(C)=O)cc2OC[C@H](C)N(C(=O)C2CCCCC2)C[C@@H]1C	2	5	1	0	0	5
Cc1ccc(S(=O)(=O)Nc2ccc3c(c2)C(=O)N([C@@H](C)CO)C[C@H](C)[C@@H](CN(C)C(=O)Nc2ccc(C(F)(F)F)cc2)OCCCC[C@H](C)O3)cc1	3	17*	-2	0	5	0
O=C(Nc1ccccc1Cl)N1C[C@@H]2[C@H](c3ccccc31)[C@@H](CO)N2Cc1ccccc1	2	-1	3	1	-20	10
C[C@@H]1CN([C@H](C)CO)C(=O)c2cc(NC(=O)Nc3ccc(C(F)(F)F)cc3)ccc2O[C@@H]1CN(C)S(=O)(=O)c1ccccc1	2	9	-3	8	0	-2
O=C(C1CCC1)N1CC2(C1)[C@@H](c1ccccc1)[C@@H](CO)N2Cc1cncnc1	-2	0	-3	0	2	-3
Cc1ccc(C(=O)N(C)CC(=O)Nc2ccc(Cl)c(C(F)(F)F)c2)cc1S(=O)(=O)N1CCCCC1	-3	19*	4	.	-5	4
Cc1cc(NC(=O)CSc2nnc3ccc(-c4ccccc4)nn23)no1	-8	26*	-2	.	3	2
CCOC(=O)Cc1csc(NC(=O)Nc2ccc(OC(F)(F)F)cc2)n1	0	-1	2	3	-21*	1
C[C@@H]1CN([C@@H](C)CO)C(=O)CCCn2nncc2CO[C@H]1CN(C)C(=O)C1CCCCC1	-5	29*!	-1	-1	2	0
NNC(=O)Cn1c2ccccc2c2ccccc21	1	-3	-2	0	-5	2
CCOc1ccccc1NC(=S)N(CCC(C)C)C1CCN(C(C)=O)CC1	.	19*	-8	0	1	-5
C[C@@H]1CN([C@H](C)CO)S(=O)(=O)c2ccc(/C=C/c3ccccc3)cc2O[C@H]1CN(C)C(=O)NC1CCCC1	1	15*	8	-4	-8	-11
Cc1ccc(S(=O)(=O)Nc2ccc3c(c2)C(=O)N([C@H](C)CO)C[C@H](C)[C@@H](CN(C)C(=O)Nc2ccccc2)OCCCC[C@@H](C)O3)cc1	2	2	-2	0	2	-38
CCN(CC)CCNc1ccc(C)c2sc3ccc(O)cc3c(=O)c12	14	.	50*	0	-66	-8
C[C@@H]1CN([C@H](C)CO)C(=O)c2cc(C#CC(C)(C)O)cnc2O[C@H]1CN(C)C(=O)CC1CC1	1	25*	-3	0	6	9
SMILES	ERAP1 inh	SIRT5 inh	AF4-AF9 inh	E-selectin induc	rRNA inh HTS	S100A4 inh HTS
CO[C@H]1CN(C)C(=O)c2cc(NC(=O)c3cccc(F)c3)ccc2OC[C@@H](C)NC[C@@H]1C	-5	3	-11	0	3	1
O=C(C[C@H]1CC[C@@H]2[C@H](COC[C@H](O)CN2C(=O)c2ccc3c(c2)OCO3)O1)NCCN1CCCC1	-1	0	-2	0	2	-9
Cc1ccccc1NC(=O)CN(C)S(=O)(=O)c1cccs1	0	-1	2	0	1	-2
C[C@H](NC(=O)N(C)C[C@@H]1OCc2ccccc2-c2c(n(C)c3ccccc23)C(=O)N([C@@H](C)CO)C[C@H]1C)c1ccccc1	4	7	3	0	-3	13
C[C@@H]1CN([C@@H](C)CO)C(=O)Cc2cc(NS(=O)(=O)c3cccs3)ccc2O[C@H]1CN(C)C(=O)Nc1ccccc1	2	-11	-2	0	3	0
O=C(/C=C/c1ccc(O)c(O)c1)c1ccccc1O	4	0	6	-6	-32*	0
O=Cc1c(OCc2ccccc2)ccc2ccccc12	-3	2	2	.	-37*	-7
COc1cccc(NC(=O)C[C@@H]2CC[C@H]3[C@@H](COc4ccc(NC(=O)C5CCCC5)cc4C(=O)N3C)O2)c1	.	.	.	.	-3	.
COc1ccc2c3c([nH]c2c1)[C@H](CO)N(C(=O)Nc1ccc(F)cc1)CC31CN(Cc2ccc(F)cc2)C1	1	-15	11	0	-59	-6
O=C(O)c1ccccc1C(=O)N1CCN(c2ncccn2)CC1	1	0	-6	.	5	-1
C[C@H]1CN([C@@H](C)CO)C(=O)c2cc(NC(=O)Cc3ccccc3)ccc2O[C@H]1CN(C)Cc1ccc(C(=O)O)cc1	1	-3	-3	0	0	-8
Cc1ccc2nc(-c3ccc(NC(=S)NCC(C)(C)CN(C)C)cc3)sc2c1	-3	-6	4	9	-36*	-2
CCN(CC)c1ccc(/C=N/N2CCN(Cc3ccccc3Cl)CC2)cc1	-1	-2	26*	.	-13	15
CCS(=O)(=O)N1CC(=O)N2[C@H](CO)[C@@H](c3ccc(C#CCC(C)C)cc3)[C@@H]2C1	4	-2	4	0	-4	0
C[C@H]1CN([C@@H](C)CO)C(=O)c2cccc(NC(=O)C3CC3)c2O[C@@H]1CN(C)Cc1ccc(Cl)c(Cl)c1	2	3	4	0	-4	-6
